{"source": "paper PMC4969713", "about": "(Journal of Alzheimer's Disease, 2016)", "key": {"[1]": {"biological_target": "5-HT2B receptor (Homo sapiens, UniProt P41595)", "sequence (P41595 whole entry)": "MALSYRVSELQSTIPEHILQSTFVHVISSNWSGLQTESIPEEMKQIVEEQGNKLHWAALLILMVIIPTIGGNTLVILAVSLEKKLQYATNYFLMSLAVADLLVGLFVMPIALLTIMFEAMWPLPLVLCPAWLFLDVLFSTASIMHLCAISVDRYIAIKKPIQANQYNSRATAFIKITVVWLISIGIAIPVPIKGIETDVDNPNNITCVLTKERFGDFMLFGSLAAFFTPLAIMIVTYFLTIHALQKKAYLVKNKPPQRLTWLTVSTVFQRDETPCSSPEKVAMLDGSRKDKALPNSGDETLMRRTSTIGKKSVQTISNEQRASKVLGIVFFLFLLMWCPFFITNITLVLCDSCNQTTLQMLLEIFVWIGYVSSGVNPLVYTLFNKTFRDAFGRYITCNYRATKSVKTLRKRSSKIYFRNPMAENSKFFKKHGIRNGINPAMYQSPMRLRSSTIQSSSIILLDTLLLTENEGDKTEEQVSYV", "assay": "Intracellular Ca2+ mobilization in HEK 297 cells expressing 5-HT2B", "format": "cell-based"}, "[2]": {"biological_target": "hKv4.3-hKCh1P2.2 (Ito) (Homo sapiens, UniProt Q9UK17)", "sequence (Q9UK17 whole entry)": "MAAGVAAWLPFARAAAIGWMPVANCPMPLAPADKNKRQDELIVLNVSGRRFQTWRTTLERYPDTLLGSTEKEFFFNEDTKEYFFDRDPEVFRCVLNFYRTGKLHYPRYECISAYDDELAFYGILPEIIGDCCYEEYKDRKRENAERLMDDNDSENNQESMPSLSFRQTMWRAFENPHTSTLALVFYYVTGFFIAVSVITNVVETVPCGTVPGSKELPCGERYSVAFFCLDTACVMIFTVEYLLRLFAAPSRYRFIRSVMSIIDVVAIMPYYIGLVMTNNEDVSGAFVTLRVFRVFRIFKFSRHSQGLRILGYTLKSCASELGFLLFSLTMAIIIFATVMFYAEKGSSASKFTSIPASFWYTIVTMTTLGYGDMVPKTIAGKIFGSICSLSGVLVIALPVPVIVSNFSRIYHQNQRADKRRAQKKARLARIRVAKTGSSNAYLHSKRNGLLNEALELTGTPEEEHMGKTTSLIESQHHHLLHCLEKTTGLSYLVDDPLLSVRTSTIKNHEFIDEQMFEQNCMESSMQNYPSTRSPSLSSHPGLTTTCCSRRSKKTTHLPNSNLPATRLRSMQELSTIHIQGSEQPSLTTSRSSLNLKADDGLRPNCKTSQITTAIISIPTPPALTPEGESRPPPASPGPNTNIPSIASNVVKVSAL", "assay": "Cardiac channel inhibition, Ito", "format": "cell-based"}, "[3]": {"system": "Wistar rats", "assay": "180 days toxicity, rats", "format": "in vivo"}, "[4]": {"biological_target": "hNav1.5 (Homo sapiens, UniProt Q14524)", "sequence (Q14524 whole entry)": "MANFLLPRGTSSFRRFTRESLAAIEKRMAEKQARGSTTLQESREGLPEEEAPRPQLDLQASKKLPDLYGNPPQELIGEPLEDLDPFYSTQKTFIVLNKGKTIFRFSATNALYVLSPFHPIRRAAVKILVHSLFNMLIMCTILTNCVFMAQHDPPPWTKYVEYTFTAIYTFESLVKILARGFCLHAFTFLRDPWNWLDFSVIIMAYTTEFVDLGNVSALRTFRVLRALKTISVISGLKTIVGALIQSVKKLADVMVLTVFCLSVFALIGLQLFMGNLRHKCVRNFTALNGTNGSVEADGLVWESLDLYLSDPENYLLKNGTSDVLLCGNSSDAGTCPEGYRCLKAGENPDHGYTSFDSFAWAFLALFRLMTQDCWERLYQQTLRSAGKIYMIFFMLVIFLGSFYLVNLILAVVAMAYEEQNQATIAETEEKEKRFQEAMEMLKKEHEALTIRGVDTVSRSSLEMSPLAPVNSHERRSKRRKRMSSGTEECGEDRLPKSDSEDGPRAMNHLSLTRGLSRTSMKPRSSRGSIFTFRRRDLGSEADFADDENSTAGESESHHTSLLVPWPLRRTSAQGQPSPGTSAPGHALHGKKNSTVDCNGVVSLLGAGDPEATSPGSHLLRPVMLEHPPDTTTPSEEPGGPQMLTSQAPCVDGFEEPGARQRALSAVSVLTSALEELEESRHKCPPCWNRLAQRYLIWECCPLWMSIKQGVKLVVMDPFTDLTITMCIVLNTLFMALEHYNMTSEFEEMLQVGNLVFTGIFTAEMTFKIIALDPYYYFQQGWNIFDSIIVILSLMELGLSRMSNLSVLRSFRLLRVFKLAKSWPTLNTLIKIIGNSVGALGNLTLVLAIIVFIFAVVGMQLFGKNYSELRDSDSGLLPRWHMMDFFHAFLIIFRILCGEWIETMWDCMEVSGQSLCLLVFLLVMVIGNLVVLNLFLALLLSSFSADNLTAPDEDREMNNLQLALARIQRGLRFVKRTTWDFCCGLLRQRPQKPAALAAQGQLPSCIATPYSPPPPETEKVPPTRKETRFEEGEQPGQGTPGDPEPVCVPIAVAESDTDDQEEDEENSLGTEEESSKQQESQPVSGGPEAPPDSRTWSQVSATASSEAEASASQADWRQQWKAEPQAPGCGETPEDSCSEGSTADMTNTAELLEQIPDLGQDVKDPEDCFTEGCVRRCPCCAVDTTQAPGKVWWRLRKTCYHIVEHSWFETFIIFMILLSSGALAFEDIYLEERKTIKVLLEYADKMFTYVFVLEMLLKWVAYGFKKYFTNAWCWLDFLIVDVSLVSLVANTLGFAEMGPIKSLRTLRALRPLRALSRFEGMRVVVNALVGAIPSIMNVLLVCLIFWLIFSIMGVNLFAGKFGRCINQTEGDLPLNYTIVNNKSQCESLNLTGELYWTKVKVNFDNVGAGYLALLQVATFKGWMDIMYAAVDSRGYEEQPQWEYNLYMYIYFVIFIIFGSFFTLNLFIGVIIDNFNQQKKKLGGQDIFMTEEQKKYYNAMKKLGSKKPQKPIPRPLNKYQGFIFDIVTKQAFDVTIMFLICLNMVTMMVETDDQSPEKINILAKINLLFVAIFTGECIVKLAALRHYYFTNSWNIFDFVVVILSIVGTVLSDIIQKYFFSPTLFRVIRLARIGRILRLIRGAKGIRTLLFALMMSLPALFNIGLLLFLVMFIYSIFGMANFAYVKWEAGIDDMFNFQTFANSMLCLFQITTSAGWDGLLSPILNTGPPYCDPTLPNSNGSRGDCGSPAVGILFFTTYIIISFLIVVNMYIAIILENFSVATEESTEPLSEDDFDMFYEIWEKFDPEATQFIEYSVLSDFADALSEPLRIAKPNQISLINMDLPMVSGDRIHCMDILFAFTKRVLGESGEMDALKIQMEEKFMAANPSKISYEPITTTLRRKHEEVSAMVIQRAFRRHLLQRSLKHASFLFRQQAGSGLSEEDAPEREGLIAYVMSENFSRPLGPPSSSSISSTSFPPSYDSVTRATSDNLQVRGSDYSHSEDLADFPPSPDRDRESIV", "assay": "Cardiac channel inhibition, hNav1.5", "format": "cell-based"}, "[5]": {"assay": "Median lethal dose after single administration", "set-up": "species or system mice", "conditions": "male, CD1, mouse, in vivo", "method_in_brief": "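Male CD1 mice received a single dose of test compound in saline, IP at 80–200 mg/kg or orally at 200–700 mg/kg. Each dose went to a separate group (n = 6). LD50 with standard error was derived by probit analysis.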"}, "[6]": {"system": "Monkeys (Macaca mulatta)", "assay": "Q-T interval, monkeys", "format": "in vivo", "conditions": "1 mg/kg IV; not affected"}, "[7]": {"assay": "Stability in monkey blood plasma", "format": "in vitro ADME", "conditions": "30-min incubation, room temperature"}, "[8]": {"assay": "Metabolism in rat microsomes", "format": "in vitro ADME", "conditions": "for Remaining quantity: AVN-101 1 μM, RLM"}, "[9]": {"biological_target": "Adrenergic α2B (Homo sapiens, UniProt P18089)", "sequence (P18089 whole entry)": "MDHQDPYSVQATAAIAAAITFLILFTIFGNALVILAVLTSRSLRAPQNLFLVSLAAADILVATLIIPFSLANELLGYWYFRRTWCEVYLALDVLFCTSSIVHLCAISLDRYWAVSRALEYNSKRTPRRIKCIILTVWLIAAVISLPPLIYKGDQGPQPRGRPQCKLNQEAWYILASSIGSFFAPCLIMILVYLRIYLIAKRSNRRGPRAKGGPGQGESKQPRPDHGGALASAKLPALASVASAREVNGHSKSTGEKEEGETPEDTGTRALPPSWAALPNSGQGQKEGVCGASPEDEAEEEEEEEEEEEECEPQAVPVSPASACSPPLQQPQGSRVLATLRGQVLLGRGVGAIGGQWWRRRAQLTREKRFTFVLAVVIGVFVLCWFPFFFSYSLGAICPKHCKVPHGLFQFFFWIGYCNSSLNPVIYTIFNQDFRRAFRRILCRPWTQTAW", "assay": "Radioligand competition, adrenergic α2B", "format": "binding"}, "[10]": {"biological_target": "5-HT1B receptor", "conditions": "Table 2; cited from earlier work"}, "[11]": {"biological_target": "T1, 5-HT2C receptor (Homo sapiens, UniProt P28335)", "T1 sequence (P28335 33-458)": "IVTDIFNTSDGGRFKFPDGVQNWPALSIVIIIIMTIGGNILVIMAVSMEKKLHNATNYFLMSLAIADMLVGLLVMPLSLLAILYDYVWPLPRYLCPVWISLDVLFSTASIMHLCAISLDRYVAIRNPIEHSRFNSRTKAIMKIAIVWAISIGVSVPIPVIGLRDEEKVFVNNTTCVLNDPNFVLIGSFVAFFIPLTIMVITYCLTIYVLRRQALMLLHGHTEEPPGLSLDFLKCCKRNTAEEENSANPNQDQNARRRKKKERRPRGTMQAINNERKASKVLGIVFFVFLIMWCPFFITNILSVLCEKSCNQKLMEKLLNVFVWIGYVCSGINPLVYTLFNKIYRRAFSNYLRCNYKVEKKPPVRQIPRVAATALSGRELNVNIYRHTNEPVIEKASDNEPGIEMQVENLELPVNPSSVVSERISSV", "conditions": "Table 2; cited from earlier work"}, "[12]": {"assay": "Pharmacokinetics in dogs", "format": "in vivo, dogs (Beagle)", "conditions": "for Cmax / Tmax / half-life / AUC: Beagle, dog, blood"}, "[13]": {"system": "rhesus macaques (Macaca Mulatta)", "assay": "30 days toxicity, monkeys", "format": "in vivo", "conditions": "5 mg/kg PO daily"}, "[14]": {"system": "sodium channel (Site 2)", "assay": "Target panel binding, sodium channel"}, "[15]": {"assay": "Stability in aqueous solutions", "format": "physicochemical", "conditions": "72 h, room temperature", "method_in_brief": "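Test compound was incubated for 72 h at room temperature. Media were distilled water, salt solution at pH 4.0 or pH 7.0, and physiological solution at pH 7.4. Read-out was the fraction of the original concentration remaining.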"}, "[16]": {"biological_target": "sigma 1 receptor (Homo sapiens, UniProt Q99720)", "sequence (Q99720 whole entry, species assumed)": "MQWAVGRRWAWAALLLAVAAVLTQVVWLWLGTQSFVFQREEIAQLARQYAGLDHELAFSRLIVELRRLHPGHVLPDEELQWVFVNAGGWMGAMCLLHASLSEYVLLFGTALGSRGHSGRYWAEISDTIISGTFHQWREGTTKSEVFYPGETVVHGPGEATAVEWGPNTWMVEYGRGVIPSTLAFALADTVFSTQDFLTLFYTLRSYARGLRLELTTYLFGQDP", "assay": "Target panel binding, sigma 1"}, "[17]": {"biological_target": "5-HT7 receptor (Homo sapiens, UniProt P34969)", "conditions": "Table 2; cited from earlier work"}, "[18]": {"biological_target": "CYP2C8 (Homo sapiens, UniProt P10632)", "sequence (P10632 whole entry)": "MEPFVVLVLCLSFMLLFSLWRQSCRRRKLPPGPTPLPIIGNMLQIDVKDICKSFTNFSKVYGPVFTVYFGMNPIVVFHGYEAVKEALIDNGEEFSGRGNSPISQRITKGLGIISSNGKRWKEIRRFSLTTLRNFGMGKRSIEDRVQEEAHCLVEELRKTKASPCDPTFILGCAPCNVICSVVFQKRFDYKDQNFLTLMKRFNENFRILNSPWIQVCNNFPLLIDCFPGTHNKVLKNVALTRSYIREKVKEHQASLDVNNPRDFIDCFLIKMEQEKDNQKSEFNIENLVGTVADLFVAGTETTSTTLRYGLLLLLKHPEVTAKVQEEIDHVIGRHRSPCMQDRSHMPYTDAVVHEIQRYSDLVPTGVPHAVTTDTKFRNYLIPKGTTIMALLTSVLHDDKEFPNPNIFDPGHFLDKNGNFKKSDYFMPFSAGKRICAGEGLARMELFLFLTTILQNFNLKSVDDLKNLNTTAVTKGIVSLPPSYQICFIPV", "assay": "Metabolism by recombinant CYP2C8", "format": "in vitro ADME"}, "[19]": {"assay": "Metabolism in human liver S9 fraction", "format": "in vitro ADME", "conditions": "for half-life at 1 µM / half-life at 2 µM: human, liver S9 fraction"}, "[20]": {"assay": "Metabolism in rat liver S9 fraction", "format": "in vitro ADME", "conditions": "for half-life at 1 µM / half-life at 2 µM: rat, liver S9 fraction"}, "[21]": {"system": "male BALB/c mice", "assay": "Elevated Platform test", "format": "in vivo", "conditions": "IP; Lorazepam 0.05 mg/kg, AVN-101 0.2 mg/kg; initial 2 min"}, "[22]": {"biological_target": "muscarinic M2 receptor (Homo sapiens, UniProt P08172)", "assay": "Target panel binding, muscarinic M2"}, "[23]": {"system": "Salmonella typhimurium strains: TA98, TA1535, and TA1537", "assay": "Ames MPF test", "format": "cell-based", "conditions": "AVN-101 highest concentration 50μM", "method_in_brief": "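Run per kit manual in the Ames MPF fluctuation format with histidine-dependent strains TA98, TA1535 and TA1537. Test compound reached a highest concentration of 50 μM. Strain-specific positive controls: 4-nitro-o-phenylenediamine 15 μg/mL (TA98), sodium azide 2 μg/mL (TA1535), 9-aminoacridine 50 μg/mL (TA1537). Reverse mutation rate recorded.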"}, "[24]": {"biological_target": "5-HT2A receptor (Homo sapiens, UniProt P28223)", "sequence (P28223 whole entry)": "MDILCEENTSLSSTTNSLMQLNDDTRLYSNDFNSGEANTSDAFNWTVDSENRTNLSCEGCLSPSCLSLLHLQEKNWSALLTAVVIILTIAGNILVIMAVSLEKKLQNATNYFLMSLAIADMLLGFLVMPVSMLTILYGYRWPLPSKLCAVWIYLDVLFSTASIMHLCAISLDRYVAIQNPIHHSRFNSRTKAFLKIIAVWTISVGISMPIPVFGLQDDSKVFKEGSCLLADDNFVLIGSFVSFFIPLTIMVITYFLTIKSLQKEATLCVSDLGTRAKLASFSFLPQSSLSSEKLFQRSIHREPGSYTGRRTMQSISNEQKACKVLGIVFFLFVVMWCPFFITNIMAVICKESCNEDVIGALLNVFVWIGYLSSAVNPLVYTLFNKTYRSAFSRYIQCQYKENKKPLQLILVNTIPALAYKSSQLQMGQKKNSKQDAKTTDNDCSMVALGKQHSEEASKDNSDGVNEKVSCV", "assay": "Radioligand binding competition, 5-HT2A"}, "[25]": {"system": "calcium channels of L type", "assay": "Target panel binding, calcium channel L type"}, "[26]": {"conditions": "read-out: % Inhibition at 31.6μM"}}, "note": "Where a name gives a salt, the structure may show the parent alone."}
{"molecule": "Cc1ccc2c(c1)c1c(n2CCc2ccccc2)CCN(C)C1", "note": "[AVN-101, 2,8-dimethyl-5-penethyl-2,3,4,5-tetra-hydro-1h-pyrido[[4,3-B]]indole hydrochloride]", "values": [{"measurement": "agonistic activity (intracellular free Ca2+)", "setting": "[1]; AVN-101 alone, 10μM", "value": "lacked intrinsic agonistic activity"}, {"measurement": "blockade of α methyl-serotonin-induced Ca2+ spike", "setting": "[1]; αMet5-HT 5μM, AVN-101 10μM", "value": "effectively blocking"}, {"measurement": "IC50", "setting": "[2]", "value": 14800, "unit": "nM"}, {"measurement": "inhibition at 31.6 µM", "setting": "[2]; [26]", "value": 66, "unit": "%"}, {"measurement": "toxic effects", "setting": "[3]; 5 mg/kg PO daily", "value": "severe hepatotoxic and moderate cardiotoxic effects"}, {"measurement": "toxic effects", "setting": "[3]; 0.25 and 0.5 mg/kg PO daily", "value": "substantially less noticeable"}, {"measurement": "IC50", "setting": "[4]", "value": 2400, "unit": "nM"}, {"measurement": "inhibition at 31.6 µM", "setting": "[4]; [26]", "value": 97, "unit": "%"}, {"measurement": "LD50 at 2 weeks", "setting": "[5]; ip", "value": "105 ± 5", "unit": "mg/kg"}, {"measurement": "LD50 at 2 weeks", "setting": "[5]; po", "value": "331 ± 101", "unit": "mg/kg"}, {"measurement": "QT interval", "setting": "[6]", "value": "0.22 ± 0.04", "unit": "s"}, {"measurement": "heart rate", "setting": "[6]", "value": "ca. 175 beats/min"}, {"measurement": "residual amount of original compound", "setting": "[7]", "value": 45, "unit": "%"}, {"measurement": "k el", "setting": "[8]; 1μM", "value": 0.352}, {"measurement": "Remaining quantity", "setting": "[8]; 7.9 min", "value": "<1", "unit": "%"}, {"measurement": "Remaining quantity", "setting": "[8]; 30 min", "value": "<1", "unit": "%"}, {"measurement": "half-life at 1 µM", "setting": "[8]; rat, liver microsomes", "value": 1.97, "unit": "min"}, {"measurement": "k el at 1 μM", "setting": "[8]; rat, liver microsomes", "value": 0.00558, "unit": "s⁻¹"}, {"measurement": "microsomal CLint at 1 µM", "setting": "[8]; rat, liver microsomes", "value": 703, "unit": "µL/min/mg"}, {"measurement": "Ki", "setting": "[9]", "value": "0.41 to 3.6", "unit": "nM"}, {"measurement": "Ki", "setting": "[10]", "value": 720, "unit": "nM"}, {"measurement": "Ki", "setting": "[11]", "value": 1.17, "unit": "nM"}, {"measurement": "Fabs", "setting": "[12]; AVN-101 PO 10 mg/kg vs IV 2 mg/kg", "value": 4.6, "unit": "%"}, {"measurement": "Cmax", "setting": "[12]; iv, 1 mg/kg", "value": 13.7, "unit": "ng/mL"}, {"measurement": "Tmax", "setting": "[12]; iv, 1 mg/kg", "value": 1, "unit": "min"}, {"measurement": "half-life", "setting": "[12]; iv, 1 mg/kg", "value": 20.9, "unit": "min"}, {"measurement": "AUC", "setting": "[12]; iv, 2 mg/kg", "value": 498, "unit": "ng·h/mL"}, {"measurement": "Cmax", "setting": "[12]; iv, 2 mg/kg", "value": 3740, "unit": "ng/mL"}, {"measurement": "Tmax", "setting": "[12]; iv, 2 mg/kg", "value": 1, "unit": "min"}, {"measurement": "half-life", "setting": "[12]; iv, 2 mg/kg", "value": 29.8, "unit": "min"}, {"measurement": "AUC", "setting": "[12]; po, 5 mg/kg", "value": 31.6, "unit": "ng·h/mL"}, {"measurement": "Cmax", "setting": "[12]; po, 5 mg/kg", "value": 9.1, "unit": "ng/mL"}, {"measurement": "Tmax", "setting": "[12]; po, 5 mg/kg", "value": 240, "unit": "min"}, {"measurement": "AUC", "setting": "[12]; po, 10 mg/kg", "value": 114, "unit": "ng·h/mL"}, {"measurement": "Cmax", "setting": "[12]; po, 10 mg/kg", "value": 23, "unit": "ng/mL"}, {"measurement": "Tmax", "setting": "[12]; po, 10 mg/kg", "value": 60, "unit": "min"}, {"measurement": "half-life", "setting": "[12]; po, 10 mg/kg", "value": 366, "unit": "min"}, {"measurement": "signs of toxicity", "setting": "[13]", "value": "did not show any signs of toxicity"}, {"measurement": "binding", "setting": "[14]", "value": "does not bind"}, {"measurement": "fraction of original concentration", "setting": "[15]; distilled water", "value": 97.03, "unit": "%"}, {"measurement": "fraction of original concentration", "setting": "[15]; physiological solution pH 7.4", "value": 99.38, "unit": "%"}, {"measurement": "fraction of original concentration", "setting": "[15]; salt solution pH 4.0", "value": 98.05, "unit": "%"}, {"measurement": "fraction of original concentration", "setting": "[15]; salt solution pH 7.0", "value": 99.95, "unit": "%"}, {"measurement": "binding", "setting": "[16]", "value": "does not bind"}, {"measurement": "Ki", "setting": "[17]", "value": 0.153, "unit": "nM"}, {"measurement": "remaining at 0.5 h, 2 µM", "setting": "[18]", "value": 118, "unit": "%"}, {"measurement": "half-life at 1 µM", "setting": "[19]; T1/2, +NADPH+UDPGA", "value": 26.2, "unit": "min"}, {"measurement": "half-life at 2 µM", "setting": "[19]; T1/2, +NADPH+UDPGA", "value": 58.9, "unit": "min"}, {"measurement": "half-life at 1 µM", "setting": "[19]; T1/2, +NADPH", "value": 24.8, "unit": "min"}, {"measurement": "half-life at 2 µM", "setting": "[19]; T1/2, +NADPH", "value": 87.1, "unit": "min"}, {"measurement": "metabolism with UDPGA only", "setting": "[19]; phase 2 co-factor UDPGA only", "value": "no metabolism"}, {"measurement": "metabolism with UDPGA only", "setting": "[20]; phase 2 co-factor UDPGA only", "value": "no metabolism"}, {"measurement": "half-life at 1 µM", "setting": "[20]; T1/2, +NADPH+UDPGA", "value": 0.96, "unit": "min"}, {"measurement": "half-life at 2 µM", "setting": "[20]; T1/2, +NADPH+UDPGA", "value": 2.34, "unit": "min"}, {"measurement": "half-life at 1 µM", "setting": "[20]; T1/2, +NADPH", "value": 1.22, "unit": "min"}, {"measurement": "half-life at 2 µM", "setting": "[20]; T1/2, +NADPH", "value": 2.36, "unit": "min"}, {"measurement": "duration of freezing behavior", "setting": "[21]", "value": "significantly reduced duration of the freezing behavior"}, {"measurement": "binding", "setting": "[22]", "value": "does not bind"}, {"measurement": "mutagenicity (reverse mutation rate)", "setting": "[23]", "value": "produced no mutagenesis"}, {"measurement": "Ki", "setting": "[24]", "value": "1.2 to 2", "unit": "nM"}, {"measurement": "binding", "setting": "[25]", "value": "does not bind"}]}
